# Rows were chosen to be rich in hits. Some 1.9% of all compounds tested hit in one or more screens of this group.
# NadD inh: inhibitors of Staphylococcus aureus NadD; purified NadD enzyme, colorimetric absorbance read-out; inhibition, % at 20 µM; actives 0.78% (n = 360,000); AID 602399; in the data active = inhibition above about 26%
# Rce1 inh: yeast Ras-converting enzyme inhibition; yeast membranes, quenched prenylated peptide cleavage fluorescence; calls only; actives 0.27% (n = 290,000); AID 2563;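 active = fall in fluorescence gain of 50% or more versus controls, with final raw signal at or below 3038400; inconclusive = same 50% fall but final raw signal above 3038400; inactive = fall in fluorescence gain under 50%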;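 note: plate controls were neutral control wells for no effect and wells lacking membranes for full effect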
# Target sequence (Q03530 whole entry, looked up): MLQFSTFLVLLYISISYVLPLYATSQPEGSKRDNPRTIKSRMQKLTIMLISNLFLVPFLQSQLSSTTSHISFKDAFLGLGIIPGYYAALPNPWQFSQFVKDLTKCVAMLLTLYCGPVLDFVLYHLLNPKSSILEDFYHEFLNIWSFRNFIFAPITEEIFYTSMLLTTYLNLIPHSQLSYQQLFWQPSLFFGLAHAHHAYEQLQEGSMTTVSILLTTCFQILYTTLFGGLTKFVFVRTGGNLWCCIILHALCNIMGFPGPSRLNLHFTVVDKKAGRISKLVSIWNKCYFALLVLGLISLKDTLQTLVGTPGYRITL
# HCV core dimer: HCV core protein dimerization inhibition; TR-FRET GST/Flag-core106 dimerization, 1536-well; inhibition, % at 5 µM; actives 0.33% (n = 300,000);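 active = inhibition above the mean of all tested compounds plus 3 SD, set per screening campaign, cut at about 45% in these data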
#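 test system = GST/Flag-tagged HCV core106 proteins | probe or stimulus = Eu donor and XL665 acceptor anti-tag antibodies | times = compound-protein-antibody incubation 4 h at 22.5 °C | signal = TR-FRET, excitation 340 nm, emission 617 and 671 nm | measure = percent inhibition of core106 dimerization signal | controls = wells lacking GST-core106 and wells with excess unlabelled core106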
# DSG3 Ab inh: human desmoglein-3 autoantibody binding inhibition | DSG3-coupled beads, scFv-anti-DSG3-GFP binding, flow cytometry; stronger effect = lower value | binding (percent of control), % at 10 µM | actives 0.48% (n = 310,000) | P32926 | AID 588358;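 active = binding more than 3 SD below its plate's average and above zero; inconclusive = below that plate limit but binding exactly zero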;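 note: hits lower antibody fragment binding to DSG3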
# TbMetRS inhib: Trypanosoma brucei MetRS inhibition; purified T. brucei MetRS, ATP depletion, Kinase-Glo luminescence; inhibition, % at 11.9 µM; actives 0.4% (n = 360,000); AID 624268;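 active = inhibition above a per-plate cutoff of the control wells' mean inhibition plus 3 SD, cut at about 5.5% in these data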;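 note: 0% = DMSO wells median and 100% = median of wells with control inhibitor compound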
#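 technique = Kinase-Glo luminescence, ATP depletion format | system = purified MetRS (methionyl-tRNA synthetase) enzyme from Trypanosoma brucei | timing = 15 min preincubation, 2 h reaction, all 25 °C | evaluation = percent inhibition versus plate control medians | dosing = single dose, 11.9 µM final nominal, 0.9% final DMSO | also added = substrates ATP, L-methionine and bulk Escherichia coli tRNA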
# * = called active by the depositor; i = inactive; ? = inconclusive; / = not tested or not shown; + = active, no number; ! = not confirmed by another sample.
SMILES,NadD inh,Rce1 inh,HCV core dimer,DSG3 Ab inh,TbMetRS inhib
CC(=O)c1ccc(N2CCN(C(=S)Nc3cccc(Cl)c3)CC2)cc1,-3.9,i,6.7,59.8*,0.7
O=C1CSC(c2ccncc2)N1Cc1ccco1 (configuration not stated),-7.3,i,-1.1,80.1*,-0.8
N#CC(=C=[N-])C1=C(C#N)C(c2ccccc2F)C([n+]2ccccc2)C(O)(C2CC2)N1 (configuration not stated),7.8,i,51.9*,103.0,0.0
N#Cc1c2ncn(CC(=O)c3ccc(Br)cc3)c(=O)c2c2n1CCC2,-2.6,i,8.1,30.0*,-1.1
Cc1cc(C)c2[nH]c(=O)c(CN(Cc3cccs3)C(=S)NCC3CCCO3)cc2c1 (configuration not stated),5.8,i,17.8,84.9*,0.3
CCOC(=O)c1c[nH]c2c(Cl)c(Cl)ccc2c1=O,-3.9,i,4.2,86.0*,-0.7
COC(=O)c1cc(Cl)c(NC(=O)c2cc(OC)c(OC)c(OC)c2)cc1OC,-4.9,i,2.5,110.5,-0.5
Nc1ccc(-c2c3ccc(=O)cc-3oc3cc(O)ccc23)cc1C(=O)O,-5.8,i,-2.7,100.3,0.1
O=C(Nc1ccncc1)c1cccc(F)c1,0.3,i,-1.7,97.9,-0.6
O=c1[nH]c(C2CCN(S(=O)(=O)c3ccccc3)CC2)nc2c1nnn2Cc1ccc2c(c1)OCCO2,25.9,i,25.2,88.0,0.3
CCC(=O)N1CCc2cc(S(=O)(=O)N(C)c3ccc(OC)cc3OC)ccc21,-0.2,i,-0.9,103.3,-0.9
Cc1ccc2c(CC(=O)OCc3cc(=O)n4c(n3)sc3ccccc34)coc2c1,9.7,i,89.7*,101.1,-1.3
Cc1cccc(NC(=O)COC(=O)C2C3CC4OC(=O)C2C4C3)c1C (configuration not stated),-4.8,i,-15.2,57.0*,-0.6
c1ccc(CSc2nc3ncncc3[nH]2)cc1,-2.4,i,1.4,99.0,-0.7
O=C(NCC(=O)N1CCN(Cc2ccccc2)CC1)c1cccs1,-3.7,/,/,101.8,-0.4
O=C(Nc1ccc2c(c1)OCO2)C1CCCN(S(=O)(=O)Cc2ccccc2)C1 (configuration not stated),-5.0,i,-0.7,98.9,-1.8
COc1ccc(OCCOc2ccc(S(=O)(=O)N3CCCC3)cc2C(N)=O)cc1,-2.8,/,/,95.7,0.1
O=C(CCSc1ccccc1)NNC(=O)c1ccccc1F,-1.5,/,-3.0,93.5,0.1
CCC(=O)Oc1ccc(C(=O)Nc2cccc(C(=O)NC(C)(C)C)c2)cc1,-0.6,/,4.4,86.7*,-0.2
CC(C)NC(=O)CC(=O)N/N=C/c1ccc(Br)cc1,2.6,i,-5.4,80.8,-1.1
Cc1ccc(S(=O)(=O)NC2=C(N3CCN(c4ccccc4F)CC3)C(=O)c3ccccc3C2=O)cc1,33.9*!,i,23.0,90.4,-0.2
COc1ccc2nc(SCC(=O)Nc3ccc4c(c3)OCCO4)[nH]c2c1,-1.0,i,0.7,105.8,0.3
Cc1cccc(C)c1NC(=O)CSc1nnc(-c2ccco2)c(-c2ccco2)n1,32.3*,i,72.2*,94.4,0.3
CCOC(=O)c1[nH]c2ccc(OC)cc2c1NC(=O)CN1CCC2(CC1)OCCO2,-3.3,+,-2.5,/,-0.8
O=C(c1ccco1)N(CCC(c1ccccc1)c1ccco1)Cc1ccco1 (configuration not stated),45.5*,i,52.1*,/,-0.7
SMILES,NadD inh,Rce1 inh,HCV core dimer,DSG3 Ab inh,TbMetRS inhib
CC(C)N(C(=O)CSc1nn2c(=O)c(C(C)(C)C)nnc2s1)c1ccccc1,1.9,i,0.7,104.4,0.3
CNc1nc(Nc2ccc(Br)cc2)nc(N)c1[N+](=O)[O-],8.8,i,-3.1,51.0*,-0.7
Cc1ccc(NC(=O)C(C)OC(=O)c2ccc(NS(=O)(=O)c3ccc(F)c(F)c3)cc2)cc1 (configuration not stated),5.7,i,9.1,108.0,-1.1
CC(=O)OCC(=O)Nc1cc(S(=O)(=O)N2CCCCCC2)ccc1Cl,-6.0,i,1.9,71.3*,-0.2
Cc1ccc(C)c(N(CC(=O)NC2CCCC2)C(=O)c2cc3cc4cc(C)ccc4nc3s2)c1,27.5,i,-5.4,96.8,-1.0
O=C(Nc1ccccc1)N(c1ccccc1)C1C=CS(=O)(=O)C1 (configuration not stated),-6.7,i,4.0,106.4,-0.6
COc1cc2oc(=O)cc(CN3CCCC3)c2cc1Cl,1.6,/,/,/,0.0
O=C1N[C@@H](Cc2c[nH]c3ccccc23)COC(=O)[C@H](Cc2ccc(F)cc2)C/C=C\C[C@@H]1CC(=O)N(CCO)Cc1ccccc1,0.9,/,/,99.1,-0.2
O=C(O)c1ccc(/C=N/NC(=O)C(O)(c2ccccc2)c2ccccc2)cc1,0.2,i,-6.3,111.2,-0.8
O=C(Nc1ccc2nc(-c3ccco3)c(-c3ccco3)nc2c1)NC1CC1,27.6*,i,/,/,0.1
Cc1cccc[n+]1C1C(c2ccccc2)C(C#N)=C(C(=C=[N-])C#N)NC1(O)C1CC1 (configuration not stated),33.9*,i,32.4,92.1,0.4
CCc1cc(=O)oc2cc(C)cc(OCC(=O)NC(Cc3ccc(Cl)cc3)C(=O)O)c12 (configuration not stated),0.0,i,5.2,98.1,-0.5
COc1cc2cc(Br)cc(Br)c2nc1C,-5.8,i,62.9*,105.7,0.0
CCOc1ccc(CN2CCN(Cc3cnc(-c4ccccc4)s3)CC2CCO)cc1 (configuration not stated),-2.0,i,-5.7,86.5,-1.9
Cc1cccc(NC(=O)c2ccc(Cn3cc(C(F)(F)F)ccc3=O)cc2)c1,-2.3,i,0.4,98.9,-0.3
CCOC(=O)c1oc2ccc(S(=O)(=O)n3nc(-c4ccc(OC)cc4)cc3N)cc2c1C,19.5,i,47.1*,94.1,0.0
Cc1cc(C(=O)N/N=C/c2ccc(-c3cccc([N+](=O)[O-])c3)o2)n[nH]1,5.3,i,4.9,101.0,-0.4
COc1cccc2c(=O)c(C(=O)O)c[nH]c12,-2.9,+,-0.2,124.2,-1.0
COc1ccc(NC(=O)CSc2nnc(-c3ccccc3)n2N)cc1,4.8,i,-8.3,100.8,-0.7
CCOC(=O)c1c(CC(C)C)csc1NC=O,-6.4,i,-1.5,102.2,-0.5
CCCCC1CCC(C(=O)Nc2ccc(S(=O)(=O)Nc3nccs3)cc2)CC1 (configuration not stated),33.0*,i,21.5,127.4,-0.5
Oc1ccc(-c2nc3ccccn3c2NCc2ccc3c(c2)OCO3)cc1,0.5,+,-17.1,112.0,-0.2
O=C(NN1C(=O)C2CC=C(Cl)CC2C1=O)c1ccncc1 (configuration not stated),7.2,i,48.1*,100.1,-0.6
COc1ccc([N+](=O)[O-])cc1CSc1ccccn1,10.1,+,-0.1,92.8,-0.5

# High-throughput results from PubChem BioAssay.
